PolyA inhibitor: blocks polyadenylation in yeast reporter cells; S. cerevisiae SKY197-pL101 polyadenylation reporter, beta-gal luminescence; efflux-impaired pdr1/pdr3 knockout yeast; score 100 = 6 SD above DMSO; activity score, % at 12 µM; actives 0.02% (n = 300,000);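 active = lowest replicate activity score at least 50, where 100 means six control SD above control mean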;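 note: yeast exposed to compound for 9 h at 30 °C; higher score means more reporter readthrough which indicates perturbed polyadenylation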
IMP-1 inh-1: blocks Pseudomonas aeruginosa IMP-1 metallo-beta-lactamase; inhibition, % at 5.6 µM; purified IMP-1, nitrocefin hydrolysis, epi-absorbance fluorescence; actives 0.45% (n = 290,000); AID 1556;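 active = inhibition above the mean plus 3 SD of all compounds in the same screening run, cut at about 4.5% in these data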;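 note: 0% = IMP-1 with DMSO and 100% = DMSO wells lacking enzyme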
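assay system = purified recombinant IMP-1 metallo-beta-lactamase enzyme | schedule = 15 min preincubation plus 25 min reaction at 25 °C | signal = Epi-absorbance fluorescence, 480 nm excitation, 530 nm emission | read-out basis = percent inhibition from optical density relative to buffer-blank wells | controls = IMP-1 with DMSO as 0%, enzyme-free DMSO as 100%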
NALP1 inh: NALP1 inhibition | inhibition, % at 10 µM | actives 0.61% (n = 280,000) | AID 2071 | S. cerevisiae NALP1/ASC/caspase-1 growth, X-gal OD620, 72 h; in the data active = inhibition mostly above about 24%, no sharp cut-off; inactive = mostly below about 32%
SUMO Mot1 rescue: blocks SUMOylation pathway, rescuing yeast Mot1-301 growth; growth rescue, % at 18.8 µM; S. cerevisiae Mot1-301 growth rescue, ATP luminescence, 38.5C; percent above DMSO median, 100 means doubled; actives 1% (n = 320,000);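 active = every valid replicate shows activation above 250% relative to neutral control wells; inactive = the rest, any valid replicate at or below 250%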;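 note: OY570 slx delta 5 strain wells were the positive control but not used for scaling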
VIM-2 inh: inhibitors of Pseudomonas aeruginosa VIM-2 metallo-beta-lactamase; purified VIM-2, nitrocefin hydrolysis, epi-absorbance fluorescence; inhibition, % at 5.6 µM; actives 0.89% (n = 290,000); AID 1527;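 active = inhibition above the mean of all tested compounds plus 3 SD, cutoff set per screening run, cut at about 7.5% in these data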;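 note: red hydrolysis product quenches plate fluorescence so inhibitors raise well fluorescence; 0% = enzyme with DMSO and 100% = DMSO without enzyme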
NALP3 yeast inh: inhibitors of NALP3 inflammasome in yeast; inhibition, % at 10 µM; actives 0.39% (n = 330,000); AID 2825; Yeast reconstituted NLRP3/ASC/caspase-1, beta-gal luminescence, 24 h;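 active = inhibition of 50% or more; inactive = inhibition below 50%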;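 note: plate controls were induced DMSO wells for no effect and uninduced yeast grown without galactose for full effect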
IMP-1 inh-2: IMP-1 inhibition, counter-screen for VIM-2 inhibitors. shares compounds with VIM-2 inh. purified IMP-1, nitrocefin hydrolysis, epi-absorbance fluorescence. inhibition, % at 5.6 µM. 1,300 tested, under 10 active; call rule not given here;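 note: 0% = enzyme with vehicle and 100% = vehicle without enzyme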
VIM-2 FRET ctr: counter-screen for VIM-2 inhibitors: epi-absorbance artifacts via FRET; shares compounds with VIM-2 inh; purified VIM-2, CCF2 FRET substrate hydrolysis; actives 23% (n = 1,300); inhibition, % at 5.6 µM;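 active = inhibition above the mean of all tested compounds plus 3 SD, cut at about 19% in these data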;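 note: 0% = VIM-2 plus DMSO and 100% = no enzyme wells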
TEM-1 counter: selectivity counter-screen for VIM-2 inhibitors: E. coli TEM-1 inhibitors; inhibition, % at 5.6 µM; Purified TEM-1, nitrocefin hydrolysis, epi-absorbance fluorescence; shares compounds with VIM-2 inh; actives 3% (n = 1,300);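 active = inhibition above that campaign's mean inhibition plus 3 SD, cut at about 0.46% in these data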;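 note: 0% = TEM-1 with DMSO and 100% = TEM-1 with 100 µM potassium clavulanate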
Target sequence (P62593 whole entry, looked up): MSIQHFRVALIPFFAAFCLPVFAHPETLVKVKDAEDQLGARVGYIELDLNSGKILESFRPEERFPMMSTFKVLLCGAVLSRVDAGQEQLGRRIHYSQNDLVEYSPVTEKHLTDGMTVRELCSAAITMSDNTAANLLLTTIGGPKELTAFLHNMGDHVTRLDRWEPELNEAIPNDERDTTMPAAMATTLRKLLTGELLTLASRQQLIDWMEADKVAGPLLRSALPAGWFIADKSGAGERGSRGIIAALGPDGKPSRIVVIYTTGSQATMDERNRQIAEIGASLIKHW
VIM-2 confirm 2: confirmation of P. aeruginosa VIM-2 metallo-beta-lactamase inhibitors; AID 2187; purified VIM-2, nitrocefin hydrolysis, epi-absorbance; shares compounds with VIM-2 inh; inhibition, % at 5.6 µM; actives 96% (n = 1,300);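 active = inhibition of the VIM-2 beta-lactamase enzyme above about 11% from the earlier first-round screen, limit read from the data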;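 note: 0% = VIM-2 with DMSO and 100% = buffer wells without enzyme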
* marks the source's active call; other numbers are inactive results; · = no result given. In the library only some 2.9% were active in any assay of this set; here they are far more common.

SMILES | PolyA inhibitor | IMP-1 inh-1 | NALP1 inh | SUMO Mot1 rescue | VIM-2 inh | NALP3 yeast inh | IMP-1 inh-2 | VIM-2 FRET ctr | TEM-1 counter | VIM-2 confirm 2
CCOC(=O)c1cnc2c(CC)cccc2c1NCCCN1CCOCC1 | 16.3 | 0.4 | 12.8 | -10.2 | 24.4* | 13.9 | -3.1 | 0.9 | -4.3 | 32.6*
CC(C)CC(=O)Nc1nnc(CSCc2ccc(F)cc2)s1 | 3.2 | -3.0 | -24.1 | -6.7 | 6.9 | 4.6 | · | · | · | ·
COc1ccc(OC)c(C2/C(=C(/O)c3ccccc3)C(=O)C(=O)N2Cc2ccco2)c1 (stereo unspecified) | 20.5 | -1.1 | 11.7 | 3.1 | 66.5* | 15.1 | -2.7 | 76.7* | -5.8 | 70.3*
CCOC(=O)N1CCN(c2c(-c3ccc(C)cc3)c(=O)c2=O)CC1 | 5.5 | -0.8 | 9.6 | 26.5 | -1.2 | 11.7 | · | · | · | ·
S=c1[nH]nc(Cn2c(-c3ccccn3)nc3ccccc32)n1-c1ccc2c(c1)OCCO2 | 12.1 | -2.0 | · | -5.0 | 23.2* | 13.0 | -2.6 | 48.5* | -5.0 | 31.4*
CCOC(=O)NNc1ccccc1 | 4.3 | 0.1 | 10.6 | 141.2 | -0.9 | 5.9 | · | · | · | ·
S=c1[nH]nc(-c2ccc3ncccc3c2)n1-c1ccc2c(c1)OCCO2 | 6.1 | -0.5 | -14.2 | -3.3 | 26.5* | 25.8 | -2.3 | 51.8* | -5.7 | 33.2*
CC(C)Cc1nnc(NC(=O)CCC(=O)NC2CCCCC2)s1 | -2.8 | -3.5 | 6.5 | 120.9 | -1.2 | 19.6 | · | · | · | ·
CC/C(=N\NC(=O)c1cccnc1)c1ccc2c(c1)OCCO2 | 9.7 | -4.0 | 11.3 | -0.7 | 45.7* | 21.9 | -3.9 | -2.5 | -4.8 | 1.2
Cc1ccc(-c2nn(C)c(=O)c3ccccc23)cc1S(=O)(=O)NCCN1CCOCC1 | 4.2 | -8.5 | -12.8 | -11.1 | 14.4* | 17.5 | -2.7 | -1.3 | -5.5 | 28.3*
CC(C)N(CCNC(=O)c1nn(Cc2ccccc2)c(=O)c2ccccc12)C(C)C | -11.5 | -0.5 | 13.6 | -7.0 | 0.5 | 8.1 | · | · | · | ·
Cc1cccc(NC(=O)c2cccc(S(=O)(=O)N(C)c3ccccc3)c2)n1 | · | · | · | · | · | -0.7 | · | · | · | ·
Cc1cc(NCCCn2ccnc2)n2nc(C)c(-c3ccc(Cl)cc3)c2n1 | -5.7 | -0.1 | -10.3 | -0.8 | 50.1* | 15.3 | -2.5 | -21.9 | -6.1 | 60.5*
Cc1ccc2cccc(NC3OC(=O)c4ccccc43)c2n1 (stereo unspecified) | 13.4 | -1.1 | 26.5 | -21.0 | 13.9* | 14.1 | -3.5 | -3.4 | -6.8 | 4.5
CCC(=O)N1CCc2cc(S(=O)(=O)NCCc3ccc(S(N)(=O)=O)cc3)ccc21 | 10.7 | -3.0 | 7.6 | -6.2 | -4.0 | 5.8 | · | · | · | ·
O=C(O)c1ccc2c(=O)[nH]c(CN3CCOCC3)nc2c1 | -11.0 | -6.0 | 7.1 | 3.0 | -1.5 | 0.8 | · | · | · | ·
NNC(=S)Nc1cccc(-c2n[nH]c(=S)o2)c1 | 3.5 | -2.3 | · | -6.2 | 14.8* | -1.4 | -4.1 | 18.5* | -8.5 | 9.2*
CC(C)N1CCc2c(sc(NC(=O)c3cc(-c4cccs4)nc4ccccc34)c2C(N)=O)C1 | 12.9 | -2.1 | 38.6 | 11.6 | 19.8* | 33.9 | -1.9 | 12.5 | -4.0 | 46.2*
COc1cc(Cl)c(C)cc1NC(=O)COC(=O)c1ccc(CN2CCCC2=O)cc1 | · | · | · | -3.9 | · | 6.3 | · | · | · | ·
S=c1[nH]nc(-c2ccccc2)n1Cc1ccccc1 | -7.3 | 1.8 | 4.1 | -19.7 | 13.3* | 18.4 | -3.1 | 34.3* | -7.7 | 22.0*
O=Cc1ccc2ccc3cccnc3c2n1 | -0.2 | -0.5 | 10.9 | -5.8 | 58.9* | 2.7 | -3.8 | -5.4 | -4.9 | 69.9*
CCc1ccc(N2CC(C(=O)Nc3ccc4c(c3)OCO4)CC2=O)cc1 (stereo unspecified) | · | · | · | 21.3 | · | 5.0 | · | · | · | ·
CN(C)c1ccc(/C=C2\C(=N)N3N=C(CC(=O)N4CCCCC4)SC3=NC2=O)cc1 | -3.9 | 1.2 | -9.8 | -5.5 | 13.4* | -0.3 | -1.3 | 29.2* | -5.3 | 18.0*
CCOc1cc(N2CCOCC2)c(OCC)cc1NC(=O)CN1C(=O)N(C)C2(CCCCC2)C1=O | · | · | · | -0.7 | · | 7.0 | · | · | · | ·
O=C(Nc1ccc(F)cc1F)NC1CCCCCCC1 | · | -2.6 | -5.2 | 4.7 | -2.6 | 11.3 | · | · | · | ·
SMILES | PolyA inhibitor | IMP-1 inh-1 | NALP1 inh | SUMO Mot1 rescue | VIM-2 inh | NALP3 yeast inh | IMP-1 inh-2 | VIM-2 FRET ctr | TEM-1 counter | VIM-2 confirm 2
COc1ccc(/C=C2\CCCc3c2nc2ccccc2c3C(=O)OCC(=O)c2c(N)n(C)c(=O)n(C)c2=O)cc1 | -3.1 | 0.4 | 22.7 | -22.4 | 14.5* | 12.0 | -2.7 | 2.5 | -6.4 | 5.9
O=C(CNc1ccc2ccccc2c1)N/N=C/c1cc2ccccc2nc1Cl | -11.5 | 1.2 | 17.2 | 2.1 | 22.0* | · | -4.5 | 2.5 | -8.8 | 34.2*
Oc1ccc2ccccc2c1-c1sc(Nc2ccccc2)n[n+]1-c1ccc(F)cc1 | -19.0 | 0.5 | 13.2 | 2.2 | 16.9* | 25.2 | 4.9* | -3.7 | 1.3* | 8.2*
Cc1cc(Nc2cccc(Cl)c2)c2ccccc2n1 | -5.1 | -3.0 | 15.2 | 5.3 | 0.4 | 27.9 | · | · | · | ·
COc1ccccc1N1CCN(C(=O)c2cccc(S(=O)(=O)N3CCCCCC3)c2)CC1 | · | · | · | · | · | 24.2 | · | · | · | ·
CC(=O)OCCN(C)c1cc(SC(C)C)c2nonc2c1[N+](=O)[O-] | 3.2 | -2.7 | 7.1 | 70.0 | -1.1 | 6.3 | · | · | · | ·
c1ccc(-c2nc(NCCCn3ccnc3)c3ccccc3n2)cc1 | 1.3 | -2.8 | -4.1 | 7.6 | 22.2* | 16.6 | -1.8 | -16.0 | -1.5 | 36.1*
COc1ccccc1OC(C)C(=O)Nc1ccc(S(=O)(=O)N2CCN(C)CC2)cc1 (stereo unspecified) | -3.4 | 0.4 | 4.1 | -12.4 | 0.7 | 8.1 | · | · | · | ·
Cc1cc(Nc2ccccc2)nc(NCc2ccccc2)n1 | 7.1 | -4.8 | 41.7 | 0.5 | -0.3 | 35.8 | · | · | · | ·
Nc1ncc([N+](=O)[O-])cc1S(=O)(=O)c1ccccc1 | -0.9 | · | · | -9.0 | · | 6.0 | · | · | · | ·
Cc1cccc(/C=C2/Sc3ccc(C(=O)NCCCN4CCOCC4)cc3NC2=O)c1 | -7.7 | -2.9 | 10.7 | -9.9 | 17.9* | 16.3 | -2.1 | 22.5* | -6.9 | 11.9*

Screening data (PubChem)
